Source: ChEMBL document CHEMBL5661974, “Pharmacologic characterization of a potent inhibitor of class I phosphatidylinositide 3-kinases” (Cancer Res, 2007)
Calls of active or inactive are those of the source. No cut-off for these calls is given here.

Columns and labels:
PC-3 = assay: Antiproliferative activity against human PC-3 cells harboring PTEN deletion assessed as cell growth inhibition incubated for 96 hrs by SRB assay; type: functional
A549 = assay: Antiproliferative activity against human A549 cells harboring AKT assessed as cell growth inhibition incubated for 96 hrs by SRB assay; type: functional
U-87 MG [1] = assay: Inhibition of recombinant PI3K in human U-87MG cells assessed as phosphorylation of AKT at ser473 at 5 times of GI50 concentration within 15 mins treatment by immunoblot analysis; type: cell-based
[2] = Cmax in BALB/C mouse liver at 2.5 mg/kg, iv by LC-MS/MS analysis; type: ADME, organism-based
In short: (§1)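 Female BALB/c mice, 6–8 weeks old, given 2.5 mg/kg i.v. in 10% DMSO, 0.5% Tween 20 in saline. Plasma came from serial bleeds; tissues were homogenized in 2 or 3 volumes PBS. Samples were methanol-precipitated with an analogue internal standard, then LC-MS/MS by multiple reaction monitoring against an 8-point external calibration of 2–20,000 nmol/L. Parameters came from WinNonlin noncompartmental analysis, model 201 for plasma and model 200 for tissues.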

[3] = Tmax in BALB/C mouse plasma at 2.5 mg/kg, iv by LC-MS/MS analysis; type: ADME, organism-based; in short: as §1
[4] = AUClast in BALB/C mouse plasma at 2.5 mg/kg, iv by LC-MS/MS analysis; type: ADME, organism-based; in short: as §1
[5] = Volume of distribution in BALB/C mouse plasma at 2.5 mg/kg, iv by LC-MS/MS analysis; type: ADME, organism-based; in short: as §1
[6] = Half life in BALB/C mouse plasma at 2.5 mg/kg, iv by LC-MS/MS analysis; type: ADME, organism-based; in short: as §1
U-87 MG [7] = assay: Antitumor activity against PTEN null human U-87MG cells xenografted female Ncr model assessed as T/C at 70 mg/kg, ip administered once a daily for 14 days relative to control; type: functional, U-87MG ATCC; conditions: time 14 day
HCT-116 [8] = assay: Antitumor activity against PIK3CA mutant human HCT-116 cells xenografted female Ncr model assessed as T/C at 30 mg/kg, ip administered once a daily for 14 days relative to control; type: functional; conditions: time 14 day
HCT-116 [9] = assay: Antitumor activity against PIK3CA mutant human HCT-116 cells xenografted female Ncr model assessed as T/C at 30 mg/kg, ip administered twice a daily for 21 days relative to control; type: functional; conditions: time 21 day
[10] = Antitumor activity against PIK3CA mutant human […] cells xenografted female Ncr model assessed as T/C at 100 mg/kg, ip administered twice a daily for 16 days relative to control; type: functional; conditions: time 16 day
[11] = Toxicity in human OVCAR-3 cells xenografted female Ncr model at 15 to 30 mg/kg, ip administered daily for 15 days; type: organism-based; conditions: in vivo, 360 h, dose 15-30 mg/kg, time 15 day
U-87 MG [12] = conditions: Homo sapiens, time 4.0 hrs
OVCAR-3 = conditions: Homo sapiens, dose 100.0 mg/kg, route ip

Oc1cccc(-c2nc(N3CCOCC3)c3oc4ncccc4c3n2)c1 [PI-103]
GI50 (PC-3): 100 nM
GI50 (A549): 210 nM
inhibition (U-87 MG [1]): Active
Cmax [2]: 802 nM
Tmax [3]: 0 h
AUC(0-t) [4]: 0.624 µM·h
Vd [5]: 0.2 L
half-life [6]: 42 min
T/C (U-87 MG [7]): 45.8%
T/C (HCT-116 [8]): 68%
T/C (HCT-116 [9]): 48%
T/C [10]: 36%
Activity [11]: Toxic
inhibition (U-87 MG [12]): Active
inhibition (OVCAR-3): Active
